Our source for the ΔTm, IC50 and Activity values is ChEMBL document CHEMBL1177786, “Synthesis of novel beta-carbolines with efficient DNA-binding capacity and potent cytotoxicity” (Bioorg Med Chem Lett, 2010).

Active and inactive are the calls of the source. The rule behind the calls is not given here. Where only a bound is given, the exact number is not on record here.

The test system of experiment [1] is Calf thymus DNA. Nature of the experiment: Binding affinity to calf thymus DNA assessed as change in melting temperature at drug/DNA ratio 0.2 at pH 7.4. It counts as nucleic-acid assay. The settings on record: Bos taurus. The gist of the method: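 Thermal denaturation of calf thymus DNA in PE buffer (1 mM Na₂HPO₄, 0.1 mM EDTA, pH 7.4), drug/DNA ratio 0.2; ΔTm taken as Tm of drug–DNA complex minus Tm of DNA alone.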

For the next experiment, the system named is CWR22R. Nature of the experiment: Cytotoxicity against human 22Rv1 cells by MTT assay. The format is functional, cell-based. The gist of the method:
(§1)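 MTT assay in human tumour lines. IC50 is the compound concentration giving a 50% drop in optical density relative to untreated cells. Values are means of three independent determinations.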

Experiment [2] deals with Calf thymus DNA. Kind of experiment: Binding affinity to calf thymus DNA at pH 7.4 by UV-vis spectroscopy. The format is nucleic-acid assay. Conditions: Bos taurus. The gist of the method: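 UV absorption spectra recorded in PE buffer (1 mM Na₂HPO₄, 0.1 mM EDTA, pH 7.4) with CT-DNA increasing from 0.0 to 0.2 mM. Quartz cells with 10 mm path, room temperature.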
A further experiment deals with HepG2. Nature of the experiment: Cytotoxicity against human HepG2 cells by MTT assay. It counts as functional, cell-based. The gist of the method: as §1
For orientation: Tetrazolium dyes change colour on reduction, which living cells bring about.

The next experiment concerns HT-29. Nature of the experiment: Cytotoxicity against human HT-29 cells by MTT assay. It counts as functional, cell-based. In a few lines: as §1
The subject of the next experiment is MCF7. Nature of the experiment: Cytotoxicity against human MCF7 cells by MTT assay. The format is functional, cell-based. In a few lines:
as §1

A further experiment deals with 769-P. Kind of experiment: Cytotoxicity against human 769-P cells by MTT assay. The format is functional, cell-based. The gist of the method:
as §1

In a further experiment the test system is OS-RC-2. Kind of experiment: Cytotoxicity against human OS-RC2 cells by MTT assay. The format is functional, cell-based. In a few lines: as §1
A short description of experiment [3]: Cytotoxicity against human BCG823 cells by MTT assay. It counts as functional, cell-based. In a few lines: as §1
A further experiment has as its system A-375. Kind of experiment: Cytotoxicity against human A375 cells by MTT assay. The format is functional, cell-based. The gist of the method: as §1
For experiment [4], the system named is Calf thymus DNA. Nature of the experiment: Binding affinity to calf thymus DNA assessed as fluorescence quenching at 10 uM by spectrofluorimeter analysis. The format is nucleic-acid assay. Conditions: Bos taurus. The gist of the method:
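Compound held fixed at […] in PE buffer (1 mM Na₂HPO₄, 0.1 mM EDTA, pH 7.4), titrated with CT-DNA. Fluorescence quenching recorded on a spectrofluorometer, excitation 372 nm.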

Another experiment deals with KB. Nature of the experiment: Cytotoxicity against human KB cells by MTT assay. It counts as functional, cell-based. In a few lines:
as §1

For a further experiment, the system named is 786-0. Kind of experiment: Cytotoxicity against human 786-0 cells by MTT assay. The format is functional, cell-based. In a few lines: as §1

Usually ΔTm stands for the change in melting temperature against a reference sample. One may read the IC50 as the concentration at which inhibition is half-maximal. For the compound `CCN(CC)CCCNCc1cc2c3ccccc3n(CCCc3ccccc3)c2cn1`, the ΔTm in the experiment on Calf thymus DNA [1] came to 18.8 °C. Besides, the IC50 in the experiment with CWR22R was 7.7 µM; with HepG2, 3.8 µM; in the experiment with HT-29, 2.6 µM; with MCF7 it was 13.8 µM; with 769-P, 5.1 µM; in the experiment on OS-RC-2, 13.1 µM. Moreover, the IC50 in experiment [3] is 7.4 µM; in the experiment on A-375, 8.9 µM; in the experiment with KB, 4.8 µM; in the experiment with 786-0, 8.3 µM. The outcome in the experiment with Calf thymus DNA [2] and in the experiment on Calf thymus DNA [4] was Active.
On to `CCN(CC)CCCNCc1cc2c(cn1)[nH]c1ccccc12`, for which the ΔTm in the experiment with Calf thymus DNA [1] came out at 12.6 °C. In addition, the 50% inhibitory concentration (IC50) was above 100 µM in the experiment on CWR22R; 93.7 µM with HepG2; above 100 µM with HT-29; above 100 µM in the experiment with MCF7; 75.3 µM in the experiment with 769-P; 67.4 µM with OS-RC-2. The concentration for half-maximal inhibition (IC50) (in experiment [3]; in the experiment with A-375; with KB; in the experiment on 786-0) was above 100 µM each time. The outcome in the experiment on Calf thymus DNA [2] and with Calf thymus DNA [4] was Active.
